Experimental data: ChEMBL document CHEMBL3808280, “GroEL/ES inhibitors as potential antibiotics” (Bioorg Med Chem Lett, 2016)

What was measured:
Staphylococcus aureus [1] = assay: Antibacterial activity against methicillin resistant Staphylococcus aureus subsp. aureus HPV107 (ATCC BAA-44) assessed as reduction in bacterial growth incubated for 6 to 8 hrs; type: functional, organism-based
Summary of the method: (§1)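 Broth proliferation assay. S. aureus and MRSA grown in ATCC Medium 18, other pathogens in Brain Heart Infusion. Stagnant incubation at 37°C under breathable seal. OD600 read at mid-log (6-8 h) and corrected with bacteria-free baseline plates. EC50 by variable-slope nonlinear fit, at least triplicate.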

Enterococcus faecium = assay: Antibacterial activity against multidrug resistant Enterococcus faecium NCTC 7171 (ATCC 19434) assessed as reduction in bacterial growth incubated for 6 to 8 hrs; type: functional, organism-based; summary of the method: as §1
Enterobacter cloacae = assay: Antibacterial activity against multidrug resistant Enterobacter cloacae subsp. cloacae CDC 442-68 (ATCC 13047) assessed as reduction in bacterial growth incubated for 6 to 8 hrs; type: functional, organism-based; summary of the method: as §1
Staphylococcus aureus [2] = assay: Antibacterial activity against methicillin susceptible Staphylococcus aureus subsp. aureus Seattle 1945 (ATCC 25923) assessed as reduction in bacterial growth incubated for 6 to 8 hrs
Pseudomonas aeruginosa = assay: Antibacterial activity against multidrug resistant Pseudomonas aeruginosa NCTC 10332 (ATCC 10145) assessed as reduction in bacterial growth incubated for 6 to 8 hrs; type: functional, organism-based; summary of the method: as §1
[3] = system: Klebsiella pneumoniae subsp. pneumoniae; assay: Antibacterial activity against multidrug resistant Klebsiella pneumoniae subsp. pneumoniae NCTC 9633 (ATCC 13883) assessed as reduction in bacterial growth incubated for 6 to 8 hrs; type: functional, organism-based; summary of the method: as §1
Acinetobacter baumannii = assay: Antibacterial activity against multidrug resistant Acinetobacter baumannii 2208 (ATCC 19606) assessed as reduction in bacterial growth incubated for 6 to 8 hrs; type: functional; summary of the method: as §1
Escherichia coli [4] = assay: Antibacterial activity against Escherichia coli SM101 assessed as reduction in bacterial growth incubated for 12 hrs by UV-Vis spectrophotometric analysis; type: functional, organism-based; settings: SM101, 12 h
HEK293 = assay: Cytotoxicity against HEK293 cells assessed as reduction in cell viability after 48 hrs by alamar blue assay; type: cell-based; settings: Homo sapiens, HEK293, 48 h
Escherichia coli [5] = assay: Antibacterial activity against Escherichia coli DH5alpha assessed as reduction in bacterial growth incubated for 6 to 8 hrs; type: functional, organism-based; settings: DH5[alpha]
HSP60/HSP10 [6] = target: T1, HSP60/HSP10 (Homo sapiens, UniProt P10809); assay: Inhibition of human HSP60/HSP10 expressed in Escherichia coli Rosetta2(DE3) cells assessed as reduction in denatured pig heart MDH ATPase activity by malachite green dye based assay
HSP60/HSP10 [7] = target: T1, HSP60/HSP10; assay: Inhibition of human HSP60/HSP10 expressed in Escherichia coli Rosetta2(DE3) cells assessed as inhibition of denatured pig heart MDH refolding by measuring reduction in NADH production incubated for 60 mins by micro plate reader analysis
Summary of the method: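 Pig heart MDH was denatured in guanidine-HCl (dMDH) and complexed with HSP60, then HSP10, in Tris pH 7.4/KCl/MgCl2/DTT buffer. EDTA quench (100 mM final); refolded MDH activity was followed with mesoxalate/NADH at 340 nm.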

[8] = Cytotoxicity against human THLE3 cells assessed as reduction in cell viability after 48 hrs by alamar blue assay; type: cell-based; settings: THLE3, 48 h
Escherichia coli [9] = assay: Antibacterial activity against acrB-deficient Escherichia coli MC4100 assessed as reduction in bacterial growth incubated for 6 to 8 hrs; type: functional, organism-based
E. coli GroEL/ES [10] = target: T2, E. coli GroEL/ES (Escherichia coli, UniProt P0A6F5); assay: (§2) Inhibition of Escherichia coli GroEL/GroES using Escherichia coli GroEL expressed in Escherichia coli DH5alpha cells and Escherichia coli GroES expressed in Escherichia coli BL21(DE3) cells assessed as reduction in pig heart native refolded MDH-mediated NADH production by micro plate reader analysis
Summary of the method: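 Native MDH counter-screen. GroEL/ES-dMDH refolding run 60 min at 37°C, then EDTA-quenched without compound. IC50 averaged from at least triplicate.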

Bacillus subtilis = assay: Antibacterial activity against Bacillus subtilis 168 assessed as reduction in bacterial growth incubated for 6 to 8 hrs; type: functional, organism-based; settings: subsp. subtilis str. 168
E. coli GroEL/ES [11] = target: T2, E. coli GroEL/ES; assay: (§3) Inhibition of Escherichia coli GroEL/GroES using Escherichia coli GroEL expressed in Escherichia coli DH5alpha cells and Escherichia coli GroES expressed in Escherichia coli BL21(DE3) cells assessed as inhibition of denatured rhodanese refolding by measuring reduction in thiocyanate production incubated for 60 mins by micro plate reader analysis
Summary of the method: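 Urea-denatured rhodanese bound to GroEL/GroES in folding buffer containing thiosulfate. After 60 min at 37°C, thiocyanate reaction (KCN, thiosulfate, phosphate) run, then formaldehyde quench and ferric nitrate added. Fe(SCN)3 read at 460 nm after 15 min RT, with protein-free baseline plates.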

E. coli GroEL/ES [12] = target: T2, E. coli GroEL/ES; assay: as §2, with “in” for “in pig heart”, “rhodanese-mediated thiocyanate” for “MDH-mediated NADH”
E. coli GroEL/ES [13] = target: T2, E. coli GroEL/ES; assay: as §3, with “pig heart MDH” for “rhodanese”, “NADH” for “thiocyanate”
Summary of the method: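 Denatured MDH (guanidine-HCl/DTT, 30 min RT) bound to GroEL with GroES in Tris pH 7.4, KCl, MgCl2, DTT buffer. 60 min at 37°C, EDTA quench to 100 mM. Refolded MDH activity read with mesoxalate/NADH at 340 nm. Log-averaged IC50 from replicates.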

T1 sequence (P10809 whole entry): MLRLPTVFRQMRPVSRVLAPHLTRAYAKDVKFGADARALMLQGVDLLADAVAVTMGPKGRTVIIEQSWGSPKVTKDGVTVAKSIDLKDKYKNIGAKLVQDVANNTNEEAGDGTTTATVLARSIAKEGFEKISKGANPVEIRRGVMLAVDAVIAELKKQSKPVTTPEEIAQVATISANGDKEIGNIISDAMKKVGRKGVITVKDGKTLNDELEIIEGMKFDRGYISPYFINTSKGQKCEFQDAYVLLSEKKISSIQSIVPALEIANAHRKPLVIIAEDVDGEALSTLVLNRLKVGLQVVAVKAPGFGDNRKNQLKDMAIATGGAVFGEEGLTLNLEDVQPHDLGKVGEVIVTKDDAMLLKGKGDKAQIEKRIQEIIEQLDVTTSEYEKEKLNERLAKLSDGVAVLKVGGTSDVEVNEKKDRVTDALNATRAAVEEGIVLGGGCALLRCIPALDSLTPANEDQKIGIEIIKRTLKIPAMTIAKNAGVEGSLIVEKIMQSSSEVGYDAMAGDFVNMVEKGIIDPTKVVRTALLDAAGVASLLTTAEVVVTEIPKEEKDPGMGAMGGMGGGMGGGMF
T1 sequence (P61604 whole entry, further chain): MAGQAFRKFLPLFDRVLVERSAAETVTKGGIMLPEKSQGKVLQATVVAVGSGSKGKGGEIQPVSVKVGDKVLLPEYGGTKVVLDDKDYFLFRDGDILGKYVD
T2 sequence (P0A6F5 whole entry, looked up): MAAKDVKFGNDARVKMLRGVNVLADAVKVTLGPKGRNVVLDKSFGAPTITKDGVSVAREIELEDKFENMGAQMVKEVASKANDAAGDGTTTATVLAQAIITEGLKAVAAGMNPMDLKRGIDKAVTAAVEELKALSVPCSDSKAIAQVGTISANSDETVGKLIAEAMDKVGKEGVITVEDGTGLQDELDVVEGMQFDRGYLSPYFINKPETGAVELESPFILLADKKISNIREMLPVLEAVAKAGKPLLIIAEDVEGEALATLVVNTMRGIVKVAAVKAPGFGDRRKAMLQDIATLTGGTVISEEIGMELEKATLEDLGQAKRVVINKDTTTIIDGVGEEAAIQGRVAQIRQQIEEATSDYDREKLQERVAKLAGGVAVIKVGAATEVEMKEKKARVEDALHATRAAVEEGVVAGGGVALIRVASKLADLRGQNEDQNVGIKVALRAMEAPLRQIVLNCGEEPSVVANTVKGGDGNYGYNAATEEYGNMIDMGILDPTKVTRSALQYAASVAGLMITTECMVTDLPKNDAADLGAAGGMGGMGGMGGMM

SMILES | EC50 (Staphylococcus aureus [1]) | EC50 (Enterococcus faecium) | EC50 (Enterobacter cloacae) | EC50 (Staphylococcus aureus [2]) | EC50 (Pseudomonas aeruginosa) | EC50 [3] | EC50 (Acinetobacter baumannii) | EC50 (Escherichia coli [4]) | EC50 (HEK293) | EC50 (Escherichia coli [5]) | IC50 (HSP60/HSP10 [6]) | IC50 (HSP60/HSP10 [7]) | EC50 [8] | EC50 (Escherichia coli [9]) | IC50 (E. coli GroEL/ES [10]) | EC50 (Bacillus subtilis) | IC50 (E. coli GroEL/ES [11]) | IC50 (E. coli GroEL/ES [12]) | IC50 (E. coli GroEL/ES [13])
NC[C@H]1O[C@H](O[C@H]2[C@H](O)[C@@H](O[C@H]3O[C@H](CO)[C@@H](O)[C@H](N)[C@H]3O)[C@H](N)C[C@@H]2N)[C@H](O)[C@@H](O)[C@@H]1O [KANAMYCIN] | > 100 µM | > 100 µM | 37 µM | 8.2 µM | 25 µM | 45 µM | 16 µM | – | – | – | – | – | – | – | – | – | – | – | –
CN(C)c1ccc(O)c2c1C[C@H]1C[C@H]3[C@H](N(C)C)C(O)=C(C(N)=O)C(=O)[C@@]3(O)C(O)=C1C2=O [MINOCYCLINE] | 0.35 µM | < 0.05 µM | 1.5 µM | < 0.05 µM | 2.4 µM | 0.7 µM | < 0.05 µM | – | – | – | – | – | – | – | – | – | – | – | –
CC1(C)S[C@@H]2[C@H](NC(=O)[C@H](N)c3ccccc3)C(=O)N2[C@H]1C(=O)O [AMPICILLIN] | 76 µM | 0.63 µM | > 100 µM | 0.059 µM | 27 µM | 89 µM | 2.5 µM | – | – | – | – | – | – | – | – | – | – | – | –
CO[C@H]1/C=C/O[C@@]2(C)Oc3c(C)c(O)c4c(O)c(c(/C=N/N5CCN(C)CC5)c(O)c4c3C2=O)NC(=O)/C(C)=C\C=C\[C@H](C)[C@H](O)[C@@H](C)[C@@H](O)[C@@H](C)[C@H](OC(C)=O)[C@@H]1C [RIFAMPIN] | 0.15 µM | 1.2 µM | 6.2 µM | < 0.05 µM | 5.2 µM | 5.4 µM | 0.47 µM | – | – | – | – | – | – | – | – | – | – | – | –
CC(=O)c1cc2c(cc1NC(=O)c1ccccc1Br)OCCO2 | > 100 µM | > 100 µM | > 100 µM | > 100 µM | > 100 µM | > 100 µM | > 100 µM | > 100 µM | > 100 µM | > 100 µM | > 250 µM | > 100 µM | > 100 µM | > 100 µM | > 62.5 µM | > 100 µM | – | – | –
O=C(NCCO)Nc1ccc2nc(-c3ccco3)c(-c3ccco3)nc2c1 | > 100 µM | > 100 µM | > 100 µM | > 100 µM | > 100 µM | > 100 µM | > 100 µM | > 100 µM | > 100 µM | > 100 µM | > 250 µM | 15 µM | > 100 µM | > 100 µM | > 62.5 µM | > 100 µM | 2.6 µM | 1.4 µM | 6.5 µM
CNC(=O)Nc1ccc2nc(-c3ccco3)c(-c3ccco3)nc2c1 | 94 µM | > 100 µM | > 100 µM | > 100 µM | > 100 µM | > 100 µM | > 100 µM | > 100 µM | > 100 µM | > 100 µM | > 250 µM | 7.4 µM | > 100 µM | > 100 µM | > 62.5 µM | > 100 µM | 2.5 µM | 2.5 µM | 3 µM
CN[C@@H]1[C@H](O[C@H]2[C@H](O[C@H]3[C@H](O)[C@@H](O)[C@H](N=C(N)N)[C@@H](O)[C@@H]3N=C(N)N)O[C@@H](C)[C@]2(O)C=O)O[C@@H](CO)[C@H](O)[C@H]1O [STREPTOMYCIN] | > 100 µM | 50 µM | > 100 µM | 3.6 µM | 2.9 µM | 3.4 µM | > 100 µM | – | – | – | – | – | – | – | – | – | – | – | –
COc1cc(/C=C2/C(=N)N3N=C(CC(C)C)SC3=NC2=O)ccc1OC(=O)c1ccc(F)cc1 | > 100 µM | > 100 µM | > 100 µM | > 100 µM | > 100 µM | > 100 µM | > 100 µM | 25 µM | > 100 µM | > 100 µM | > 250 µM | 26 µM | > 100 µM | > 100 µM | > 62.5 µM | 13 µM | 25 µM | – | 24 µM
O=C(Nc1ccc2nc(-c3ccco3)c(-c3ccco3)nc2c1)N1CCCC1 | > 100 µM | > 100 µM | > 100 µM | > 100 µM | > 100 µM | > 100 µM | > 100 µM | > 100 µM | > 100 µM | > 100 µM | > 250 µM | 13 µM | > 100 µM | > 100 µM | > 62.5 µM | > 100 µM | 2.4 µM | 2.1 µM | 4.7 µM
CCCCCCCCCC(=O)N[C@@H](Cc1c[nH]c2ccccc12)C(=O)N[C@@H](CC(N)=O)C(=O)N[C@@H](CC(=O)O)C(=O)N[C@@H]1C(=O)NCC(=O)N[C@@H](CCCN)C(=O)N[C@@H](CC(=O)O)C(=O)N[C@H](C)C(=O)N[C@@H](CC(=O)O)C(=O)NCC(=O)N[C@H](CO)C(=O)N[C@@H]([C@H](C)CC(=O)O)C(=O)N[C@@H](CC(=O)c2ccccc2N)C(=O)O[C@@H]1C [DAPTOMYCIN] | 5.7 µM | 33 µM | > 100 µM | 5.7 µM | > 100 µM | > 100 µM | > 100 µM | – | – | – | – | – | – | – | – | – | – | – | –
O=c1c([N+](=O)[O-])c(Cl)c2ccccc2n1Cc1ccccc1 | 21 µM | > 100 µM | > 100 µM | > 100 µM | > 100 µM | > 100 µM | > 100 µM | > 100 µM | 17 µM | > 100 µM | > 250 µM | 2.8 µM | 3.6 µM | > 100 µM | > 62.5 µM | 2.8 µM | 22 µM | > 100 µM | 5.4 µM
COc1cccc(/C=C2/SC(=S)N(CCC(=O)Nc3ccc(O)cc3)C2=O)c1 | > 100 µM | > 100 µM | > 100 µM | 80 µM | > 100 µM | > 100 µM | > 100 µM | > 100 µM | > 100 µM | > 100 µM | > 250 µM | 13 µM | > 100 µM | > 100 µM | > 62.5 µM | > 100 µM | 9.6 µM | 12 µM | 4.7 µM
COc1ccc(C(=O)N/N=C/c2ccc(O)c3ncccc23)cc1 | 56 µM | > 100 µM | > 100 µM | > 100 µM | > 100 µM | 95 µM | 32 µM | 19 µM | 7.7 µM | > 100 µM | > 250 µM | > 100 µM | 15 µM | > 100 µM | > 62.5 µM | 83 µM | 18 µM | 52 µM | 31 µM
O=C(N[C@H](CO)[C@H](O)c1ccc([N+](=O)[O-])cc1)C(Cl)Cl [CHLORAMPHENICOL] | 2.3 µM | 2.1 µM | 2.2 µM | 2.2 µM | 16 µM | 1.4 µM | 65 µM | – | – | – | – | – | – | – | – | – | – | – | –
